For one compound, Drug metabolism results are on record in ChEMBL document CHEMBL3525945, “Metabolic switching of BILR 355 in the presence of ritonavir. II. Uncovering novel contributions by gut bacteria and aldehyde oxidase” (Drug Metab Dispos, 2012).

For one data set, the system named is Liver cytosol. The data set is described as follows: Drug metabolism in human liver cytosol assessed as BILR516-18O and BILR516-16O metabolite formation at 5 uM after 60 mins by 18O incorporation based LC-MS/MS analysis. The data set is classed as ADME, tissue-based. As to conditions: 1 h. An outline of the steps: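 BILR 402 (5 μM final) was incubated with human liver cytosol in 0.05 M potassium phosphate buffer made with 100% H2^16O or H2^16O/H2^18O 82:18 (v/v), at 37 °C without NADPH. […] The M+2 isotope contribution was subtracted before calculating peak-area ratios; n=2.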

The target in a further data set is Cytochrome P450 2D6 (Homo sapiens, UniProt P10635). The data set is described as follows: Activity at recombinant CYP2D6 (unknown origin) expressed in baculovirus-infected insect cells assessed as enzyme-mediated drug depletion at 1 to 10 uM by LC-MS/MS analysis in presence of NADPH. The data set is classed as ADME. An outline of the steps:
(§1)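 BILR 402 (1 or 10 μM) with baculovirus/insect-cell recombinant CYPs, levels scaled to average liver content (1A2 2, 2A6 1, 2B6 0.1, 2C9 1.5, 2C19 1.5, 2D6 0.3, 3A4 5 pmol/mL). Buffer 0.1 M potassium phosphate, 5 mM MgCl2, pH 7.4; 2.5 mM NADPH; 37 °C. Non-transfected insect microsomes served as controls. Aliquots taken 0.5–30 min and acetonitrile-quenched; depletion measured by LC-MS/MS with isotope-labelled internal standard.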

The target of a further data set is T1, Cytochrome P450 2B6 (Homo sapiens, UniProt P20813).
T1 sequence (P20813 whole entry): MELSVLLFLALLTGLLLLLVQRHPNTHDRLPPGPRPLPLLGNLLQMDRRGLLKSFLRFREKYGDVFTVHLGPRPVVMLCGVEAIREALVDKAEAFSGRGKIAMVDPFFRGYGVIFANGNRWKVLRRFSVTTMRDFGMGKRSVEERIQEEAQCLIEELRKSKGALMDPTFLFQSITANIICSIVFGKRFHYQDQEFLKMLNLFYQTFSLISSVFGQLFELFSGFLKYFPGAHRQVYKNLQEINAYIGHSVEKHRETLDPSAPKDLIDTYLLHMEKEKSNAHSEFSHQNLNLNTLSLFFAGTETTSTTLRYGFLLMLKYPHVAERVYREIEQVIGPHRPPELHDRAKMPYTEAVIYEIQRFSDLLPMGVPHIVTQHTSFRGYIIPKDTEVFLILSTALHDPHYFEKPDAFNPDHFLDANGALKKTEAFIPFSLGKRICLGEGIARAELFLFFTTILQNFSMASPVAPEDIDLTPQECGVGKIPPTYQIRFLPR
The data set is described as follows: Activity at recombinant CYP2B6 (unknown origin) expressed in baculovirus-infected insect cells assessed as enzyme-mediated drug depletion at 1 to 10 uM by LC-MS/MS analysis in presence of NADPH. Format: ADME. In short, it runs like this:
as §1

Another data set concerns the target Cytochrome P450 2C9 (Homo sapiens, UniProt P11712). The data set can be described thus: Activity at recombinant CYP2C9 (unknown origin) expressed in baculovirus-infected insect cells assessed as enzyme-mediated drug depletion at 1 to 10 uM by LC-MS/MS analysis in presence of NADPH. Format: ADME. An outline of the steps:
as §1

Cytochrome P450 2D6, sequence (P10635 whole entry): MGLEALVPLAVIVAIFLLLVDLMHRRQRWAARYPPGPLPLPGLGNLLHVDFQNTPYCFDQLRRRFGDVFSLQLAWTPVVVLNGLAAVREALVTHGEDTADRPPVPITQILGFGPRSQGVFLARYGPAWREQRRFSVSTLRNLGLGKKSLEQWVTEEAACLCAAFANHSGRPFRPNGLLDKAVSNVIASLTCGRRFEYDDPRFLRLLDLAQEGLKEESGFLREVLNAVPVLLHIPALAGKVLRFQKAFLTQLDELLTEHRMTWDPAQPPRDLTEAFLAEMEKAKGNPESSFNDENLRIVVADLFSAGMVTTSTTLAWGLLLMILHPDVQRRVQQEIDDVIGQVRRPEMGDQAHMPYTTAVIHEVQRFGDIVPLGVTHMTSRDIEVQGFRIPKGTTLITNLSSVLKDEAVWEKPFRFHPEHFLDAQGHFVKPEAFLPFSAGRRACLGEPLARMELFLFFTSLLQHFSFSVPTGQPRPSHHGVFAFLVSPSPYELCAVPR
Cytochrome P450 2C9, sequence (P11712 whole entry): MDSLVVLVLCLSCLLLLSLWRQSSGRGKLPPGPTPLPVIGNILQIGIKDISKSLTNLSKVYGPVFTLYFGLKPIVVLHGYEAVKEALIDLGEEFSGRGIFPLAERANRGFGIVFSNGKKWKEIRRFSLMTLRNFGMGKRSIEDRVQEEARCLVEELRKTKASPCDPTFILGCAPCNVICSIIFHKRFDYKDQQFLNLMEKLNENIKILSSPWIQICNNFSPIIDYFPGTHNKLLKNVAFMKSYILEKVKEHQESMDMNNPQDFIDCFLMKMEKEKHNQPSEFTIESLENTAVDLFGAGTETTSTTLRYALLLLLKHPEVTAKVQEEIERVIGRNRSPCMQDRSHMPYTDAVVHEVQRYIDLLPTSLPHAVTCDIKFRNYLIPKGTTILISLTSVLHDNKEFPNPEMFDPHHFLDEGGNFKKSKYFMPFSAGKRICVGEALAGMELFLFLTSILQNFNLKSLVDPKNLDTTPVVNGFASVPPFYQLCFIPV

As for `CCN1c2ncc(CCOc3ccnc4ccccc34)cc2C(=O)N(C)c2cccnc21`, the Drug metabolism entry in the data set with Liver cytosol is “metabolite_detected”; on Cytochrome P450 2D6, “metabolite_not_detected”; on Cytochrome P450 2B6, “metabolite_not_detected”; at Cytochrome P450 2C9 it was “metabolite_not_detected”.
